Each structure is given as a SMILES string. The source made the active and inactive calls. The rule behind the calls is not given here.

One may read the IC50 as the point on the concentration scale where inhibition reaches its midpoint. What is called inhibition is the relative decrease from the control value, in per cent.

Series [1] concerns the target T1, Calcium/calmodulin-dependent protein kinase type II subunit gamma (Homo sapiens, UniProt Q13555). Description: Inhibition of CAMK2g in human HeLa cells lysate pre incubated for 15 mins followed by ATP acyl phosphate probe addition and measured after 10 mins by LC-MS/MS analysis. The class given is subcellular. An outline of the steps: (§1)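 KiNativ profiling in HeLa lysate (5 mg/mL total protein). Lysate incubated 15 min with inhibitor at 50, 10, 2, 0.8 or 0 μM. ATP or ADP acylphosphate probe then added (5 μM final) and reacted 10 min. Reaction stopped with urea and analysed by targeted MS, using up to four fragment ions per kinase peptide-probe conjugate. % inhibition taken against untreated lysate. Run in duplicate.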

Series [2] has as its target T2, Cyclin-dependent kinase 2 (Homo sapiens, UniProt P24941). Description: Inhibition of CDK2 K2 site in human HeLa cells lysate pre incubated for 15 mins followed by ATP acyl phosphate probe addition and measured after 10 mins by LC-MS/MS analysis. The class given is subcellular. Summed up: as §1
The target of series [3] is Serine/threonine-protein kinase tousled-like 2 (Homo sapiens, UniProt Q86UE8). Description: Inhibition of TLK2 in human HeLa cells lysate pre incubated for 15 mins followed by ADP acyl phosphate probe addition and measured after 10 mins by LC-MS/MS analysis. The class given is subcellular.
Serine/threonine-protein kinase tousled-like 2, sequence (Q86UE8 whole entry, the tested form may be a part): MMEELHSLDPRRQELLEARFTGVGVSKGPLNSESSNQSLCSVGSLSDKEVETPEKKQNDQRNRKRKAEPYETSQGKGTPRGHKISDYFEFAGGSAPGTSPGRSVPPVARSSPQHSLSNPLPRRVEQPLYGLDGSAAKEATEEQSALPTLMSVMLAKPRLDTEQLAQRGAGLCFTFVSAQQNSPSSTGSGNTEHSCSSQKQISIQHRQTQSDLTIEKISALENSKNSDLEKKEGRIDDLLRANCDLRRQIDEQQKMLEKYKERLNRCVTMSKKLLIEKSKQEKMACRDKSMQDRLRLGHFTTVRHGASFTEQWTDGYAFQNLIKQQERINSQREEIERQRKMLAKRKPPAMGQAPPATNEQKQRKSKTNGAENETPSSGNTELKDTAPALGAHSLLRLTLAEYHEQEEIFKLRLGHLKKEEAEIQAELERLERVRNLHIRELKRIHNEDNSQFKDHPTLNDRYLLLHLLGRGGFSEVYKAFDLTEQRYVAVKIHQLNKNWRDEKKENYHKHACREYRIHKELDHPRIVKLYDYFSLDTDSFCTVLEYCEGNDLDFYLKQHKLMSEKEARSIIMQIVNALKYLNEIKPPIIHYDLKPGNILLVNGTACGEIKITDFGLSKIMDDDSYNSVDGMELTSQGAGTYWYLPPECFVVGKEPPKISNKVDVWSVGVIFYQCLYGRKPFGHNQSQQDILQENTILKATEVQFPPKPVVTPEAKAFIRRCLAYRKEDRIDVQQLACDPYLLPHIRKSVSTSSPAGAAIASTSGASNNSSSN
The target in series [4] is Ribosomal protein S6 kinase alpha-1 (Homo sapiens, UniProt Q15418). Description: Inhibition of RSK1 domain 2 K1 site in human HeLa cells lysate at 50 uM pre incubated for 15 mins followed by ADP acyl phosphate probe addition and measured after 10 mins by LC-MS/MS analysis relative to control. The class given is subcellular. To be noted: time 25.0 min.
Ribosomal protein S6 kinase alpha-1, sequence (Q15418 whole entry, the tested form may be a part): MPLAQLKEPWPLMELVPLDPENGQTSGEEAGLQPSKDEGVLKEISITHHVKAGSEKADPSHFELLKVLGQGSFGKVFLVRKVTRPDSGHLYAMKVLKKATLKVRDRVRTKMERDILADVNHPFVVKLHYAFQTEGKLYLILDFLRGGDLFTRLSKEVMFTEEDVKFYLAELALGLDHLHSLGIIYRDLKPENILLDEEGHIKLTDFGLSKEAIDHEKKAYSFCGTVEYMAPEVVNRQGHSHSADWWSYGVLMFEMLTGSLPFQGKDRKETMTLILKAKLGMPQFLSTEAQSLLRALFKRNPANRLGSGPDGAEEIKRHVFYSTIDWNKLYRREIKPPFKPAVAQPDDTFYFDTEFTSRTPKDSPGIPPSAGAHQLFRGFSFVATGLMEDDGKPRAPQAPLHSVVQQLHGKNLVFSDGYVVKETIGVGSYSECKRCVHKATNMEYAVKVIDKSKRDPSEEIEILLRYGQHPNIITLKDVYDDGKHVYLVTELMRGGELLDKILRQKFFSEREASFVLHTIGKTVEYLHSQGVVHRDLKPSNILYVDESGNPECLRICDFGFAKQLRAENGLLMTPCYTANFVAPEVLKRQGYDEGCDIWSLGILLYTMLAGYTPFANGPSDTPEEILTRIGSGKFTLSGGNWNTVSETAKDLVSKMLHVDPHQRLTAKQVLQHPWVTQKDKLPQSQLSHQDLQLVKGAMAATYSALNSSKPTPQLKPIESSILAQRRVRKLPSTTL
Series [5] has as its target Calcium/calmodulin-dependent protein kinase type 1D (Homo sapiens, UniProt Q8IU85). Description: Inhibition of CAMK1d in human HeLa cells lysate at 50 uM pre incubated for 15 mins followed by ADP acyl phosphate probe addition and measured after 10 mins by LC-MS/MS analysis relative to control. The conditions noted are these: time 25.0 min. The class given is subcellular. Summed up:
(§2)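 KiNativ-type profiling in HeLa lysate (5 mg/mL total protein). Lysate preincubated 15 min with inhibitor at 50, 10, 2, 0.8 or 0 μM, then ATP or ADP acylphosphate probe added (5 μM final) for 10 min. Reaction stopped with urea and analysed by targeted MS, using up to four fragment ions per kinase peptide-probe conjugate. % inhibition calculated against untreated lysate. Duplicate reactions.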

Series [6] deals with T2, Cyclin-dependent kinase 2. Description: Inhibition of CDK2 in human HeLa cells lysate at 50 uM pre incubated for 15 mins followed by ADP acyl phosphate probe addition and measured after 10 mins by LC-MS/MS analysis relative to control. To be noted: time 25.0 min. The class given is subcellular. An outline of the steps: as §1
The target in series [7] is Serine/threonine-protein kinase Chk2 (Homo sapiens, UniProt O96017). Description: Inhibition of CHK2 in human HeLa cells lysate at 10 uM pre incubated for 15 mins followed by ADP acyl phosphate probe addition and measured after 10 mins by LC-MS/MS analysis relative to control. The class given is subcellular. To be noted: time 25.0 min.
Serine/threonine-protein kinase Chk2, sequence (O96017 whole entry): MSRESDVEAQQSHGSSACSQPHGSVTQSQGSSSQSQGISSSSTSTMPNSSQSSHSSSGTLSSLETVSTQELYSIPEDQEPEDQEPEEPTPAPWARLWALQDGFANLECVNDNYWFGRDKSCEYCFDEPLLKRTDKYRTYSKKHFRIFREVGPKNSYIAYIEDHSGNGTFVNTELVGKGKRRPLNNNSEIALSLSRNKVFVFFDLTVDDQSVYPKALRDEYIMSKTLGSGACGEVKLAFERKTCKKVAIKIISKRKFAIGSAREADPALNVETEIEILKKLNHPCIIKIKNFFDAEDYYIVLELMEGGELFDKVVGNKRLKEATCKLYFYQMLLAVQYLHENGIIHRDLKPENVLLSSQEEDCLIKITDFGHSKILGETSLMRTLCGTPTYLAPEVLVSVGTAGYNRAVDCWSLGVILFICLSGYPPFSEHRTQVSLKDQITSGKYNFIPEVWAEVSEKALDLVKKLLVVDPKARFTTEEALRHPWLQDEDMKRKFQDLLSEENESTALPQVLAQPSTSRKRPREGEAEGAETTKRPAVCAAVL
In series [8] the target is T3, Dual specificity mitogen-activated protein kinase kinase 5 (Homo sapiens) (UniProt Q13163).
T3 sequence (whole entry): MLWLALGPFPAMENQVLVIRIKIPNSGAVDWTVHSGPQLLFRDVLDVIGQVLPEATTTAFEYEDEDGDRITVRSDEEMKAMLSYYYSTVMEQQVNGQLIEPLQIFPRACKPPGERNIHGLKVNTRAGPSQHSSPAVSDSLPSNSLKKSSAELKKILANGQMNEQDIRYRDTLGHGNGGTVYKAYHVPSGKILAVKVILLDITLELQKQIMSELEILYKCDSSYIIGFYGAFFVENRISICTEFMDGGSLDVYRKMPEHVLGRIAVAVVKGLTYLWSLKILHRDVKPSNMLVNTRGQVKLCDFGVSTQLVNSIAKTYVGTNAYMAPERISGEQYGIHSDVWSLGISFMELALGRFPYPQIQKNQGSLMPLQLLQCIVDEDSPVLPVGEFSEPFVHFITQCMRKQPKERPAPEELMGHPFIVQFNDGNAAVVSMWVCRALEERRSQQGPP
Description: Inhibition of MAP2K5 in human HeLa cells lysate at 10 uM pre incubated for 15 mins followed by ADP acyl phosphate probe addition and measured after 10 mins by LC-MS/MS analysis relative to control. The class given is subcellular. The conditions noted are these: time 25.0 min.

Series [9] has as its target Epidermal growth factor receptor (Homo sapiens, UniProt P00533). Description: Inhibition of EGFR in human HeLa cells lysate at 2 uM pre incubated for 15 mins followed by ADP acyl phosphate probe addition and measured after 10 mins by LC-MS/MS analysis relative to control. The class given is subcellular. To be noted: time 25.0 min.
The target of series [10] is Mitogen-activated protein kinase 3 (Homo sapiens, UniProt P27361). Description: Inhibition of ERK1 in human HeLa cells lysate at 2 uM pre incubated for 15 mins followed by ADP acyl phosphate probe addition and measured after 10 mins by LC-MS/MS analysis relative to control. The class given is subcellular. To be noted: time 25.0 min.
Mitogen-activated protein kinase 3, sequence (P27361 whole entry, the tested form may be a part): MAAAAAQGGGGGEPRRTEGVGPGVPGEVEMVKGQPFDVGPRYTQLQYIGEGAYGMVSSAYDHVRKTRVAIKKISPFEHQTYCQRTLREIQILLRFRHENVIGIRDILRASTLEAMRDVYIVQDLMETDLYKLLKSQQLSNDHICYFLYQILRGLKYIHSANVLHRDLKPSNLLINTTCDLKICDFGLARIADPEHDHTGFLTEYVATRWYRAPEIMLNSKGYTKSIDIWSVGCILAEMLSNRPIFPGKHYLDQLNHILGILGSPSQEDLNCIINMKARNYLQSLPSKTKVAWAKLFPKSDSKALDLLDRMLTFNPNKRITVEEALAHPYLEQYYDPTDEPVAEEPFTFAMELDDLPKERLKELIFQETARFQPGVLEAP
For series [11], the target named is Ribosomal protein S6 kinase alpha-3 (Homo sapiens, UniProt P51812). Description: Inhibition of RSK2 domain 2 in human HeLa cells lysate at 50 uM pre incubated for 15 mins followed by ATP acyl phosphate probe addition and measured after 10 mins by LC-MS/MS analysis relative to control. The class given is subcellular. To be noted: time 25.0 min.
The nature of series [12]: Inhibition of MAP3K5/MAP3K6/MAP3K15 in human HeLa cells lysate at 50 uM pre incubated for 15 mins followed by ATP acyl phosphate probe addition and measured after 10 mins by LC-MS/MS analysis relative to control. The conditions noted are these: 25 min, condition cancer.
Series [13] addresses T1, Calcium/calmodulin-dependent protein kinase type II subunit gamma. Description: Inhibition of CAMK2g in human HeLa cells lysate at 10 uM pre incubated for 15 mins followed by ATP acyl phosphate probe addition and measured after 10 mins by LC-MS/MS analysis relative to control. The class given is subcellular. The conditions noted are these: time 25.0 min. An outline of the steps:
as §2

Series [14] concerns the target Interleukin-1 receptor-associated kinase 1 (Homo sapiens, UniProt P51617). Description: Inhibition of IRAK1 in human HeLa cells lysate at 10 uM pre incubated for 15 mins followed by ATP acyl phosphate probe addition and measured after 10 mins by LC-MS/MS analysis relative to control. The conditions noted are these: time 25.0 min. The class given is subcellular.
Series [15] concerns the target Glycogen synthase kinase-3 beta (Homo sapiens, UniProt P49841). Description: Inhibition of GSK3B isoform 2 in human HeLa cells lysate at 2 uM pre incubated for 15 mins followed by ATP acyl phosphate probe addition and measured after 10 mins by LC-MS/MS analysis relative to control. The class given is subcellular. To be noted: time 25.0 min.
Series [16] has as its target Tyrosine-protein kinase Fer (Homo sapiens, UniProt P16591). Description: Inhibition of FER in human HeLa cells lysate at 2 uM pre incubated for 15 mins followed by ATP acyl phosphate probe addition and measured after 10 mins by LC-MS/MS analysis relative to control. The class given is subcellular. To be noted: time 25.0 min.
The target in series [17] is Cyclin-dependent kinase 10 (Homo sapiens, UniProt Q15131). Description: Inhibition of CDK10 in human HeLa cells lysate at 2 uM pre incubated for 15 mins followed by ATP acyl phosphate probe addition and measured after 10 mins by LC-MS/MS analysis relative to control. The class given is subcellular. To be noted: time 25.0 min. Summed up: as §1
Cyclin-dependent kinase 10, sequence (Q15131 whole entry): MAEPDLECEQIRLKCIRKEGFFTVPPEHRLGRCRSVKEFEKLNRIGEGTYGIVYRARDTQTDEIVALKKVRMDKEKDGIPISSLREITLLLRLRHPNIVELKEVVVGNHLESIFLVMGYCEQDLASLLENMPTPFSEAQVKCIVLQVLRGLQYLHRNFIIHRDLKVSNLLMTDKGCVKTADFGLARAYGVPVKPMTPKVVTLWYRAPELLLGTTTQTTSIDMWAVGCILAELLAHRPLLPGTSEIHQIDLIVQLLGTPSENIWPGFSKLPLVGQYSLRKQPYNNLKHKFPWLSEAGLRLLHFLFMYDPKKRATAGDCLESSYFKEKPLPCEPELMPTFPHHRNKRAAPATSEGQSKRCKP
Series [18] can be described thus: Toxicity in C57Bl/6 mouse assessed as effect on urea nitrogen level at 50 mg/kg, ip for 14 days (reference value: 22 mg/dl). The class given is organism-based. The conditions noted are these: in vivo, 336 h, time 14 day.
In series [19] the target is Mitogen-activated protein kinase 7 (Mus musculus) (UniProt Q9WVS8). Description: Inhibition of BMK1 in mouse MEF cells assessed as increase in p21 protein expression at 5 uM incubated for 16 hrs by Western blot analysis. The class given is cell-based. Summed up: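 Pml+/+ or Pml−/− MEFs treated ±5 μM inhibitor for 16 h. Lysates western blotted for p21, quantified by densitometry and normalized to GAPDH, relative to untreated Pml+/+ MEF set as 1. n = 3, ±SEM.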
Mitogen-activated protein kinase 7 (Mus musculus), sequence (Q9WVS8 whole entry): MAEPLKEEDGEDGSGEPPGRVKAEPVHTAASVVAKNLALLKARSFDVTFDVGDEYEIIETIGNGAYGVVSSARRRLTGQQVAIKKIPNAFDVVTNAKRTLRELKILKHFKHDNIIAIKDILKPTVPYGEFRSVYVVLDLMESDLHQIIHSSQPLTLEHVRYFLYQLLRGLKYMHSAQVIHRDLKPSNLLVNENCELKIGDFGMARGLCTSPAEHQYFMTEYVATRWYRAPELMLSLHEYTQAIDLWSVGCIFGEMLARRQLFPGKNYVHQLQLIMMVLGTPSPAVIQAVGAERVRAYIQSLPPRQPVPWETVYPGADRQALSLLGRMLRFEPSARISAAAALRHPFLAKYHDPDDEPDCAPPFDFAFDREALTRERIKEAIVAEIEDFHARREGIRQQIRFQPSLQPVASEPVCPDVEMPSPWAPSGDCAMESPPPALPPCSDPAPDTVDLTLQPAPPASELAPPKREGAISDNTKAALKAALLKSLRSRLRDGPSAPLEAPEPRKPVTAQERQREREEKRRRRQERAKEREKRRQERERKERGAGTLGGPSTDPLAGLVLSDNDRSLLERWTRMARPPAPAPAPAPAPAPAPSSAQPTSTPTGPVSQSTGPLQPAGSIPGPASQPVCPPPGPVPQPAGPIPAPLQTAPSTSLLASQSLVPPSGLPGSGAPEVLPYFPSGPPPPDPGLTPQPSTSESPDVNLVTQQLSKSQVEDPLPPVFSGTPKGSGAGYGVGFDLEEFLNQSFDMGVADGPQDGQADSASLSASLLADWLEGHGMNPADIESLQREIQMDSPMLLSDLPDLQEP
In general terms: In western blotting, separated proteins are transferred to a membrane and probed.

T1 sequence (Q13555 whole entry, the tested form may be a part): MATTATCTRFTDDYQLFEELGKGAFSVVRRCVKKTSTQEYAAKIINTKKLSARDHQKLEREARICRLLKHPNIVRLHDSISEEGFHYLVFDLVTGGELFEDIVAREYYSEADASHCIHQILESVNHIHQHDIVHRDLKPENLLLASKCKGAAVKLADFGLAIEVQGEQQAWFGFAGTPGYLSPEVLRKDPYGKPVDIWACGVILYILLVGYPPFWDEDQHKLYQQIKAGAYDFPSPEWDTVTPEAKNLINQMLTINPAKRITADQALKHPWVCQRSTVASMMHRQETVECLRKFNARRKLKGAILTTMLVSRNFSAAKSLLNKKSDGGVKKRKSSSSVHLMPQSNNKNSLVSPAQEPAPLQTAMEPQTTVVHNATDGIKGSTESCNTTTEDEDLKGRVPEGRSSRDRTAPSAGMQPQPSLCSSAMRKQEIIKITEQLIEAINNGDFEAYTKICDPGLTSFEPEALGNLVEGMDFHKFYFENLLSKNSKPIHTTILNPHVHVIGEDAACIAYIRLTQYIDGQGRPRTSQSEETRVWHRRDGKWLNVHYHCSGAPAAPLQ
Interleukin-1 receptor-associated kinase 1, sequence (P51617 whole entry, looked up, canonical isoform): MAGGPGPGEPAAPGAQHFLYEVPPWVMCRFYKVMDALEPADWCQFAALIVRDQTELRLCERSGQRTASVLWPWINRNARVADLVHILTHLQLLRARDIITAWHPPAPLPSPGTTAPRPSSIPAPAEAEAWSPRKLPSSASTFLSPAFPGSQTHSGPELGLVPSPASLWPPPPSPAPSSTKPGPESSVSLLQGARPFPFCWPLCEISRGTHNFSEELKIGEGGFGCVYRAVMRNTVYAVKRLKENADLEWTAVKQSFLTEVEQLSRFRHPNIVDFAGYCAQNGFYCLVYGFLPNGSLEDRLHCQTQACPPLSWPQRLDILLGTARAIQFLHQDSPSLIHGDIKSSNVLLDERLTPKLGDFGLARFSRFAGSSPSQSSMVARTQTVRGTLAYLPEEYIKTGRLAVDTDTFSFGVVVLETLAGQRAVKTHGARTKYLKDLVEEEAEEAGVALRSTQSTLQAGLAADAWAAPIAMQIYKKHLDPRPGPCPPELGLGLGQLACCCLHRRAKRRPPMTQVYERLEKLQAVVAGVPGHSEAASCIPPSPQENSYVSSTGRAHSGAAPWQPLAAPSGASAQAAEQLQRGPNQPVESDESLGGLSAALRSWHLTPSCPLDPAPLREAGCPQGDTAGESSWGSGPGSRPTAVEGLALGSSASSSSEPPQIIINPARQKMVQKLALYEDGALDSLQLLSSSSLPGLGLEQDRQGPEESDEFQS

In the case of `CCOc1cc(N2CCC(O)CC2)ccc1Nc1ncc2c(n1)N(C)c1ccccc1C(=O)N2C`, the IC50 in [1], in [2] and in series [3] was over 50 µM in each case. In addition, the inhibition is 63.8% in [4]; -1.9% in series [5]; -3.2% in [6]; 1.1% in series [7]; -9.9% in [8]; 12.2% in [9]. For the same compound, the inhibition is 16.2% in [10]; 47.7% in [11]; -8.6% in [13]; 1.9% in series [14]; 7.8% in series [15]; 8% in [16]. Moreover, in series [17], the inhibition is 3.7%. In addition, the inhibition at 50 µM in series [12] was 2.5%. The Activity in series [18] was found to be 31 mg/dL. The inhibition entry in [19] was “Active”.

The values are drawn from ChEMBL document CHEMBL5661979, “Pharmacological inhibition of BMK1 suppresses tumor growth through promyelocytic leukemia protein” (Cancer Cell, 2010).
